Sampled rows, rich in hits. Any-hit rate of the full collection: about 3%.
SENP6 inh = inhibitors of human SENP6 protease; Q9GZR1; Recombinant SENP6 catalytic domain, aminoluciferin luminescence; inhibition, % at 10 µM; 330,000 compounds, 1.8% hits; AID 2599;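 active means inhibition above about 50% at the single tested dose, limit read from the data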
Apaf1 inhib = inhibitors of human Apaf-1 apoptosome; O14727; reconstituted apoptosome caspase-3 activity, DEVD-Rh110 fluorescence; inhibition, % at 20 µM; 330,000 compounds, 0.71% hits; active means inhibition of at least 40% at 20 µM
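Material: reconstituted apoptosome with Apaf-1, cytochrome c, caspase-9, procaspase-3, dATP. Technique: Rh110 fluorescence intensity. Buffer or medium: pH 7.5 Hepes buffer with CHAPS, BSA, DTT. Times: 30 min plus 50 min, RT.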
UBC13 inh = human UBC13 polyubiquitination inhibition; P61088; UBC13 polyubiquitin chain formation, TR-FRET; inhibition, % at 20 µM; 330,000 compounds, 0.47% hits; AID 485273; in the data active means inhibition above about 45%, passing the limit was not always enough
Target sequence (P61088 whole entry, looked up): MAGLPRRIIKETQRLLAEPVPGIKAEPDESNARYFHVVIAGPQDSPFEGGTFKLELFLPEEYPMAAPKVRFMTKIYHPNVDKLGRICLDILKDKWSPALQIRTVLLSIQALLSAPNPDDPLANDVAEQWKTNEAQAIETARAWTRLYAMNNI
SENP7 inh = blocks the human protease SENP7; Q9BQF6; recombinant SENP7, Z-RLRGG-aminoluciferin luminescence, 40 min; inhibition, % at 5 µM; 330,000 compounds, 1.5% hits; AID 434973;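 active means inhibition above about 50% at the single test dose, limit read from the data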
SENP8 block-1 = SENP8 (human) protease inhibition | Q96LD8 | recombinant SENP8, Nedd8 substrate fluorescence | inhibition, % at 20 µM | 360,000 compounds, 0.64% hits | AID 602440; in the data active means inhibition mostly above about 40%, no sharp cut-off; inactive means mostly below about 27%
Target sequence (Q96LD8 whole entry, looked up): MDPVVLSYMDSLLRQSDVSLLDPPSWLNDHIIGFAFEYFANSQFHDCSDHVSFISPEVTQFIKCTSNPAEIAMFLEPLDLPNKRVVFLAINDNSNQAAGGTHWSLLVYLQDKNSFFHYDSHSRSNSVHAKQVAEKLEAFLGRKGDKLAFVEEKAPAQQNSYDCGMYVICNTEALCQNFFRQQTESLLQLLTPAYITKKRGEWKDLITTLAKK
SENP8 block-2 = inhibitors of human SENP8 protease. Q96LD8. purified SENP8, Z-RLRGG-aminoluciferin cleavage, luminescence. inhibition, % at 10 µM. 330,000 compounds, 1.2% hits. AID 2540; in the data active means inhibition above about 50%
Casp3 counter = caspase-3 inhibition (UBC13 counter-screen). shares compounds with UBC13 inh. Recombinant caspase-3, Caspase-Glo 3/7 luminescence, 60 min. inhibition, % at 20 µM. 1,400 compounds, 4% hits. AID 488856;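 active means mean inhibition across replicates above about 26%, limit read from the data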
Target sequence (P42574 whole entry, looked up): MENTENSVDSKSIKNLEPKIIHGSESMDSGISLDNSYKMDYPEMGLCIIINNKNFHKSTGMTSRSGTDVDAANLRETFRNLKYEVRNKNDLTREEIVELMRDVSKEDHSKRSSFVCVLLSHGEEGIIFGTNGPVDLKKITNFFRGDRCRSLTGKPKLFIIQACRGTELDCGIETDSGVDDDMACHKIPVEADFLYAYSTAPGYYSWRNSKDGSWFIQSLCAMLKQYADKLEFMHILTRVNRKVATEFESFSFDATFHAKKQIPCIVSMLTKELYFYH
UBC13 conf = human UBC13 polyubiquitin inhibition, confirmed; inhibition, % at 10 µM; 1,400 compounds, 68% hits; shares compounds with UBC13 inh; UBC13 polyubiquitination, TR-FRET, biochemical; in the data active means inhibition above about 45%
Large screens that a line does not name were inactive (follow-up assays come after a bar, where shown).

C#CCOCCOCCOCCNc1nc(N2CCN(C(=O)CCCCCCCCCCNC(=O)Cn3cc(CCCCCN)nn3)CC2)nc(N2CCN(C(=O)CCCCCCCCCCNC(=O)Cn3cc(C[C@@H](C)O)nn3)CC2)n1	Apaf1 inhib 71, UBC13 inh 114 | Casp3 counter inactive | UBC13 conf 114
CCN1CCN(Cc2ccc(NC(=O)c3cc(NC(=O)c4cncc(-c5ccc(C#N)cc5)c4)cc(OC)c3)cc2C(F)(F)F)CC1	Apaf1 inhib 54, UBC13 inh 118 | Casp3 counter inactive | UBC13 conf 126
Cc1ccc([C@H]2C[C@@H](n3cc(C4CC4)nn3)[C@H](O)CN2C(=O)C2CCCCC2)cc1	none (no result: SENP6 inh, Apaf1 inhib, UBC13 inh, SENP7 inh, SENP8 block-2)
N=C(N)c1ccc(/C=C/c2ccc(C(=N)N)cc2O)cc1	UBC13 inh 84 | Casp3 counter inactive | UBC13 conf 110
Clc1ccc(SCc2cc(-c3ccccc3)no2)cc1	none
c1ccc(C2NCCNC2c2ccccc2)cc1 (centres undefined)	none (no result: SENP6 inh, Apaf1 inhib, UBC13 inh, SENP7 inh, SENP8 block-2)
CCC(=O)N1c2ccc(C)cc2C2=NNC(=S)NC21O (centres undefined)	UBC13 inh 47.3 | Casp3 counter inactive | UBC13 conf inactive
COc1ccc(/C=N/N=C(\N)c2nonc2N)cc1OC	none
COc1ccccc1NC(=O)c1cc(S(=O)(=O)NCc2ccccc2)ccc1F	UBC13 inh 63 | Casp3 counter inactive | UBC13 conf 75
CN(C)c1ccc(CNC(=O)/C=C/[C@H]2O[C@@H](n3ccc(=O)[nH]c3=O)[C@H](O)[C@@H]2O)cc1	none (no result: SENP6 inh, Apaf1 inhib, UBC13 inh, SENP7 inh, SENP8 block-2)
CC(C)Oc1cc(F)ccc1-c1cc(C(=O)NCc2ccccn2)[nH]n1	none (no result: SENP6 inh, Apaf1 inhib, UBC13 inh, SENP7 inh, SENP8 block-2)
O=C(CSc1ccccc1C(=O)NCCCN1CCCC1=O)NCc1ccco1	UBC13 inh 50 | Casp3 counter inactive | UBC13 conf inactive
CN(C)CCCN(C(=O)c1ccc(S(=O)(=O)N(C)C)cc1)c1nc2cc3c(cc2s1)OCO3	none
C#CCOCCOCCOCCNc1nc(N2CCN(C(=O)CCCCCCCCCCNC(=O)[C@H](CCCCN)n3cc(C)nn3)CC2)nc(N2CCN(C(=O)CCCCCCCCCCNC(=O)[C@@H]([C@H](C)O)n3cc(C)nn3)CC2)n1	Apaf1 inhib 54.4, UBC13 inh 116.7 | Casp3 counter inactive | UBC13 conf 110.9
COc1ccc(Cc2nnc(SC)n2-c2ccc(F)cc2)cc1OC	none (no result: SENP6 inh, Apaf1 inhib, UBC13 inh, SENP7 inh, SENP8 block-2)
CCSc1nnc(NC(=O)c2cccnc2Cl)s1	none
COc1ccccc1C(=O)Nc1c2c(nn1-c1cccc(C)c1C)CS(=O)(=O)C2	UBC13 inh 46.4 | Casp3 counter inactive | UBC13 conf inactive
Cc1c(Br)c([N+](=O)[O-])nn1CCCC(=O)Nc1c(C)n(C)n(-c2ccccc2)c1=O	UBC13 inh 49 | Casp3 counter inactive | UBC13 conf inactive
Cc1ccc(C(=O)NCCN2C3=NC[C@@H](Cc4ccccc4)N3C[C@H]2Cc2ccc(O)cc2)cc1Br	UBC13 inh 104 | Casp3 counter inactive | UBC13 conf 93
CSCc1cc(C(=O)NC2CC2)c(N)s1	none (no result: SENP6 inh, Apaf1 inhib, UBC13 inh, SENP7 inh, SENP8 block-2)
Cc1cccn2c(=O)c(C=O)c(N3CC(C)OC(C)C3)nc12 (centres undefined)	none
Cc1ccc(NC(=S)NCc2ccc3c(c2)OCO3)cc1C	none
CC(C)(C)C1CCC(=NNc2nc3ccccc3[nH]2)CC1 (centres undefined)	none
O=C(Nc1ccc(CN2CCOCC2)cc1)c1cc2ccccc2o1	none
C=CCN=C1NN=C(c2cc(C)n(CCOC)c2C)CS1	none
O=[N+]([O-])c1ccc(C=NNC(=S)Nc2ccc(F)cc2)cc1	none (no result: SENP6 inh, Apaf1 inhib, UBC13 inh, SENP7 inh, SENP8 block-2)
O=C(CSC1=NS(=O)(=O)c2ccccc21)Nc1ccccc1	UBC13 inh 47 | Casp3 counter inactive | UBC13 conf inactive
C#CCOCCOCCOCCNc1nc(N2CCN(C(=O)CCCCCCCCCCNC(=O)[C@@H](CCC(=O)O)n3cc(CCCCCN)nn3)CC2)nc(N2CCN(C(=O)CCCCCCCCCCNC(=O)[C@H](CO)n3cc(CCCSC)nn3)CC2)n1	UBC13 inh 84 | Casp3 counter inactive | UBC13 conf inactive
COc1cc(/C=C2\SC(=S)N(NS(=O)(=O)c3ccc(C)cc3)C2=O)ccc1O	none
COc1ccccc1NC(=O)COc1cccnc1[N+](=O)[O-]	UBC13 inh 46 | Casp3 counter inactive | UBC13 conf inactive
CCCCN(CCCC)Cc1cc(=O)oc2ccccc12	none (no result: SENP6 inh, Apaf1 inhib, UBC13 inh, SENP7 inh, SENP8 block-2)
Nc1nc(N)c2cc(Sc3ccc4ccccc4c3)ccc2n1	UBC13 inh 50 | Casp3 counter inactive | UBC13 conf inactive
O=C(COC(=O)c1cc(=O)[nH]c(=O)[nH]1)Nc1cccc(Cl)c1	UBC13 inh 66 | Casp3 counter inactive | UBC13 conf 51
COC(=O)[C@]12CCCCC=C1N(Cc1ccccc1)C(=O)[C@H](CC(=O)N1CCC(c3ccccc3)CC1)C2	none (no result: SENP6 inh, Apaf1 inhib, UBC13 inh, SENP7 inh, SENP8 block-2)
Cc1ccc(NC(=O)c2ccc(NCCN)c([N+](=O)[O-])c2)cc1Cl	UBC13 inh 67.3 | Casp3 counter inactive | UBC13 conf 82.9
CN(C)CCNC(=O)c1cccc(-c2cccc3nncn23)c1	none (no result: SENP6 inh, Apaf1 inhib, UBC13 inh, SENP7 inh, SENP8 block-2)
COCCNC(=O)C1(C)CCN(C(=O)c2sc(-c3ccccc3)nc2C)C1 (centres undefined)	none (no result: SENP6 inh, Apaf1 inhib, UBC13 inh, SENP7 inh, SENP8 block-2)
CCOc1ccc(NC(=O)c2ccc(CN3CCc4ccccc4C3)cc2)cc1	none
Cc1ccc(Cn2c(SCC(=O)NCC3CCCO3)nc3ccsc3c2=O)cc1 (centres undefined)	none
Cc1cc(Sc2nnc(/N=C/N(C)C)s2)c2ccccc2n1	UBC13 inh 55.0 | Casp3 counter inactive | UBC13 conf 65.3

Assay outcomes: PubChem, Sanford-Burnham Center for Chemical Genomics
